The source of these data is ChEMBL document CHEMBL4425095, “Novel Cephalosporins Selectively Active on Nonreplicating Mycobacterium tuberculosis” (J Med Chem, 2016).

SMILES strings stand for the structures. Values after ≈ are worked out from the molar mass of the structure shown. Active and inactive are the calls of the source. The calls are words filed in the database; no cut-off is given here.

The subject of test [1] is Mycobacterium tuberculosis. Kind of test: Antimycobacterial activity against non-replicating Mycobacterium tuberculosis mc2 6220 harboring panCD/lysA deletion mutant incubated for 3 days measured at OD580 = 0.1 by two-fold serial dilution method. Type of test: functional. In a few lines: (§1)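 M. tuberculosis mc26220 washed twice in PBS-tyloxapol and resuspended in Sauton's-based nonreplicating medium (pH 5.0, butyrate 0.05%, BSA, tyloxapol, lysine, pantothenate, 0.5 mM NaNO2). Incubated at 1% O2, 5% CO2 with 2-fold serially diluted compound from DMSO. After 3 days, diluted 5-fold in fresh replicating medium for outgrowth at 20% O2. Reported as MIC90.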

Test [2] concerns Mycobacterium tuberculosis. Description: Antimycobacterial activity against non-replicating Mycobacterium tuberculosis mc2 6220 harboring panCD/lysA deletion mutant incubated for 6 days measured at OD580 = 0.1 by two-fold serial dilution method. Type of test: functional. In a few lines:
as §1

In test [3] the test system is Mycobacterium tuberculosis. Description: Antimycobacterial activity against non-replicating Mycobacterium tuberculosis mc2 6220 harboring panCD/lysA deletion mutant incubated for 7 days measured at OD580 = 0.01 by high throughput screen assay. Type of test: functional, organism-based.
Test [4] concerns Mycobacterium tuberculosis. Description: Antimycobacterial activity against replicating Mycobacterium tuberculosis mc2 6220 harboring panCD/lysA deletion mutant by two-fold serial dilution method. It is filed as functional. The method, boiled down: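 M. tuberculosis mc26220 in replicating medium supplemented with glycerol (final 0.5%), OADC, casamino acids 0.05%, lysine 240 μg/mL and pantothenate 24 μg/mL. Exposed to 2-fold serially diluted compound from DMSO. OD580 read after 7 days at 20% O2, 5% CO2. Reported as MIC90.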

Test [5] relates to Mycobacterium tuberculosis. Kind of test: Antimycobacterial activity against non-replicating Mycobacterium tuberculosis mc2 6220 harboring panCD/lysA deletion mutant incubated for 3 days measured at OD580 = 0.01 by two-fold serial dilution method. It is filed as functional. The method, boiled down:
as §1

For test [6], the system named is Mycobacterium tuberculosis. Description: Antimycobacterial activity against replicating Mycobacterium tuberculosis mc2 6220 harboring panCD/lysA deletion mutant incubated for 3 days measured at OD580 = 0.01 by two-fold serial dilution method. Type of test: functional.
The test system of test [7] is Mycobacterium tuberculosis. Description: Antimycobacterial activity against non-replicating Mycobacterium tuberculosis mc2 6220 harboring panCD/lysA deletion mutant incubated for 6 days measured at OD580 = 0.01 by two-fold serial dilution method. It is filed as functional. The method, boiled down: as §1
Test [8] relates to Mycobacterium tuberculosis. Kind of test: Antimycobacterial activity against non-replicating Mycobacterium tuberculosis mc2 6220 harboring panCD/lysA deletion mutant incubated for 7 days measured at OD580 = 0.01 by two-fold serial dilution method. Type of test: functional. In a few lines: as §1
The test system of test [9] is Mycobacterium tuberculosis. Kind of test: Antimycobacterial activity against non-replicating Mycobacterium tuberculosis mc2 6220 harboring panCD/lysA deletion mutant incubated for 7 days measured at OD580 = 0.1 by two-fold serial dilution method. It is filed as functional. The method, boiled down: as §1

In the case of `CCCOC(=O)N[C@@H]1C(=O)N2C(C(=O)OCCC)=C(C)CS[C@H]12`, the MIC90 (in general, the lowest concentration that inhibits either 90% of growth or 90% of the strains tested, depending on the study) in [1] turned out to be 2.61 µg/mL (≈ 7.62 µM); in [2], 0.52 µg/mL (≈ 1.52 µM); in [4], 55.44 µg/mL (≈ 162 µM); in test [5], 3.11 µg/mL (≈ 9.08 µM); in test [6] it was 55.44 µg/mL (≈ 162 µM). In addition, the outcome in test [3] was Active.

Turning to `CCCN[C@@H]1C(=O)N2C(C(=O)OCCC)=C(C)CS[C@H]12`, the MIC90 in test [1] is 2.69 µg/mL (≈ 9.01 µM); in test [2], 0.45 µg/mL (≈ 1.51 µM); in test [4] it was more than 100 µg/mL; in test [5] it was 0.7 µg/mL (≈ 2.35 µM); in test [6], more than 100 µg/mL. For the same molecule, in test [3], the outcome was Active.

Consider `CCCOC(=O)C1=C(C)CS[C@@H]2[C@H](NC(=O)COc3ccccc3)C(=O)N12`, for which the MIC90 is 1.76 µg/mL (≈ 4.51 µM) in test [1]; 1.05 µg/mL (≈ 2.69 µM) in test [2]; 0.64 µg/mL (≈ 1.64 µM) in test [7]; 0.64 µg/mL (≈ 1.64 µM) in test [8]; more than 100 µg/mL in test [4]; 0.9 µg/mL (≈ 2.3 µM) in test [5]. Besides, the MIC90 in test [6] is more than 100 µg/mL; in test [9], 1.05 µg/mL (≈ 2.69 µM). In test [3], the outcome was Active.
